The source of these data is PMC4086711 (European journal of pain (London, England), 2011).

Counter-ions that a name gives are not always drawn.

In one test the test system is KOR. The experiment in a line: Ca2+ mobilization. The test is classed as cell-based. The note with it: agonist; HEK-293 with chimeric G-protein delta6-Gqi4-myr. The method, boiled down: (§1)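 HEK-293 cells stably expressing the receptor, grown in DMEM with 10% FCS at 37 °C in 7% CO2, were transiently transfected with Δ6-Gqi4-myr (100 ng per 60,000 cells). After one day, cells were loaded with Ca2+ dye for 60 min and stimulated with increasing ligand concentrations to give dose–response curves and EC50. Each experiment was run at least three times in triplicate; values are means ± SEM.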
Background: Calcium flux is commonly read through the fluorescence of an indicator in the cells.

The next test relates to MOR. The experiment in a line: Ca2+ mobilization. To be noted: agonist; HEK-293 with chimeric G-protein delta6-Gqi4-myr. The test is classed as cell-based. The method, boiled down:
as §1

Take `COC(=O)N1CCN(C(=O)Cc2ccc(Cl)c(Cl)c2)C(CN2CCCC2)C1` (centres unmarked) [GR89, 696, 4-[(3,4-Dichlorophenyl)acetyl]-3-(1-pyrrolidinylmethyl)-1-piperazine-carboxylic acid methyl ester fumarate]: the “pEC50 (M) / KOR” value in the test on KOR was 10.1 ± 0.2 pEC50 (M). Further, in the test with MOR, the “pEC50 (M) / MOR” value was 7.2 ± 0.2 pEC50 (M).
